Bioassay records from PubChem BioAssay.
Rows were chosen to be rich in hits. Some 2.6% of all compounds tested hit in one or more screens of this group.
FGF22 binding – binders of human FGF22 protein, primary screen, FGF22 synaptogenesis inhibitor project, biophysical, thermal shift, single point; Fibroblast growth factor 22 (Homo sapiens), Q9HCT0; recombinant FGF22 thermal shift, SYPRO orange fluorescence; percent of sucrose octasulfate shift, DMSO zero; activity (Tm shift, normalised), % at 9.99 µM; actives 1.5% (n = 340,000);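 active = mean Tm shift, scaled 0 neutral to 100 positive control, at about 1.3% or above, every replicate too, limit read from the data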
Casp6 inh – human caspase-6 inhibitors, primary screen, biochemical, VEID-R110 fluorescence, single point, set 2; P55212; purified caspase-6, Z-VEID-R110 cleavage fluorescence; actives 0.53% (n = 350,000); inhibition, % at 12.5 µM; AID 686996, 2013;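 active = mean inhibition across replicates at least about 35%, with every replicate also reaching that limit, limit read from the data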
NSD2 HMT inh – NSD2 histone methyltransferase inhibitors, primary screen, biochemical, AlphaScreen, single concentration, set 2. NSD2 peptide methylation, 120 min. inhibition, % at 12.5 µM. actives 0.54% (n = 310,000). AID 743445, 2014; in the data active = inhibition above about 50%
Target sequence (O96028 whole entry, looked up): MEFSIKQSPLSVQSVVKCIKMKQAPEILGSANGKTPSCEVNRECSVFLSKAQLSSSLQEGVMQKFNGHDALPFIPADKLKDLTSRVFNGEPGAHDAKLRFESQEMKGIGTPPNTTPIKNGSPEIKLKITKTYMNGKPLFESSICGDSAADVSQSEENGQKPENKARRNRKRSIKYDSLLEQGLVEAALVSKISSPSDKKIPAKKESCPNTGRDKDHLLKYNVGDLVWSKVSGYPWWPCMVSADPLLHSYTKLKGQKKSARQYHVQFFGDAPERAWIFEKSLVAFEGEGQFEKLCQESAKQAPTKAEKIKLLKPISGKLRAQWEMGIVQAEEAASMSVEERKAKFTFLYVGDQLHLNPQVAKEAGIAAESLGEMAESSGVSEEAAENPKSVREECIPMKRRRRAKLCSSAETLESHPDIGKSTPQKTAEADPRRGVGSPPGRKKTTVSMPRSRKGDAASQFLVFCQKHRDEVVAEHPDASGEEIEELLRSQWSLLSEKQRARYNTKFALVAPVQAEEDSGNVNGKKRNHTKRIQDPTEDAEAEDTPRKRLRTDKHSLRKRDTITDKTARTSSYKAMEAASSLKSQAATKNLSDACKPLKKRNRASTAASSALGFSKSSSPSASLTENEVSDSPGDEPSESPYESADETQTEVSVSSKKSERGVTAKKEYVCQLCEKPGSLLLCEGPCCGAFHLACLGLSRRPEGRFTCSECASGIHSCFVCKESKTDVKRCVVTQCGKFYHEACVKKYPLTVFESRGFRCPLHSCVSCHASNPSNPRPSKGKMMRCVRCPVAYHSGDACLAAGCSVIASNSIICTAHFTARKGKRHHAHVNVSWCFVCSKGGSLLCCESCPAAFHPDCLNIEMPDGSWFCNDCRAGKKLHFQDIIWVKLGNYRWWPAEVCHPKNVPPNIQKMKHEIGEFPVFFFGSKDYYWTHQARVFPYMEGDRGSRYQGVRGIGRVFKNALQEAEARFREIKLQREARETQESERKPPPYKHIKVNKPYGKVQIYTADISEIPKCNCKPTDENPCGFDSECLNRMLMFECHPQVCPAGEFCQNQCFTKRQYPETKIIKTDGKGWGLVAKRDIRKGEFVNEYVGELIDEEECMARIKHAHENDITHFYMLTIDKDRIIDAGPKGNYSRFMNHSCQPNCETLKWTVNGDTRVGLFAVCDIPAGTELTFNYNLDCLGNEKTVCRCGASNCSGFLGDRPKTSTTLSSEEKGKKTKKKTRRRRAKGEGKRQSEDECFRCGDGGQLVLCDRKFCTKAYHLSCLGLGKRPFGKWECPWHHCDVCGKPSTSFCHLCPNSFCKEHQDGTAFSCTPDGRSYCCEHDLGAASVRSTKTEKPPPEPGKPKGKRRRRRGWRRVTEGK
SIRT5 block – SIRT5 desuccinylase inhibitors, primary screen, biochemical, fluorescence imaging, single point, set 5; NAD-dependent protein deacylase sirtuin-5, mitochondrial (Homo sapiens), Q9NXA8; Purified SirT5, succinyl-peptide AMC, trypsin-coupled fluorescence; actives 1.1% (n = 330,000); inhibition, % at 15 µM; in the data active = inhibition above about 15%
UCH37 DUB inh – inhibitors of human UCH37 deubiquitinase, primary screen, biochemical, Ub-AMC cleavage, fluorescence | Ubiquitin carboxyl-terminal hydrolase isozyme L5 (Homo sapiens), Q9Y5K5 | purified proteasome/UCH37 | inhibition, % (concentration not given with the values) | actives 0.33% (n = 330,000) | AID 588478, 2011;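 active = mean inhibition over replicate wells above about 20%, limit read from the data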
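Test system – human UCH37 enzyme supplied as purified proteasome complex · Incubation – 30 min preincubation with enzyme, 25 min cleavage at room temperature · Detection – AMC fluorescence from Ub-AMC cleavage, excitation 355 nm, emission 460 nm · Benchmarks – no-proteasome wells (full inhibition) and compound-free wells (no inhibition)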
Of the large screens only hits and unclear results are named; the others gave an inactive call.

COc1ccc(NC(=O)N(C)C[C@H]2OCCCC[C@H](C)Oc3ccc(NC(=O)Nc4ccccc4)cc3C(=O)N([C@@H](C)CO)C[C@H]2C)cc1	none (no result: NSD2 HMT inh, UCH37 DUB inh)
C[C@H]1CN([C@@H](C)CO)C(=O)c2cc(-c3ccccc3)cnc2O[C@H]1CN(C)C(=O)Cc1ccccn1	none (no result: NSD2 HMT inh, UCH37 DUB inh)
CCSc1nnc(CSc2ncccn2)n1C	FGF22 binding 44 (no result: NSD2 HMT inh)
CCc1n[nH]c(=S)n1N=C1CCC(C)CC1 (stereo not drawn)	FGF22 binding 43
CS(=O)(=O)N(CC(=O)Nc1ccccc1C(=O)N1CCCC1)c1ccc2c(c1)OCO2	FGF22 binding 43.4
CN(C)c1ccc(C=NNC(=O)c2ccc3nc[nH]c3c2)cc1	none (no result: FGF22 binding, Casp6 inh, NSD2 HMT inh, SIRT5 block)
Nc1cccc(-c2csc(-n3ncc(C(=O)O)c3C(F)(F)F)n2)c1	SIRT5 block 29
O=C(C[C@H]1C[C@@H]2c3cc(NC(=O)CC4CC4)ccc3O[C@@H]2[C@@H](CO)O1)NCCN1CCCCC1	none (no result: NSD2 HMT inh, UCH37 DUB inh)
C[C@H]1CN([C@@H](C)CO)C(=O)CCCn2cc(nn2)CO[C@H]1CN(C)C(=O)Nc1ccnc(N2CCOCC2)c1	none (no result: NSD2 HMT inh, UCH37 DUB inh)
CC(=NNC(=O)c1cc(-c2ccc(C)s2)[nH]n1)c1ccco1	none (no result: FGF22 binding, Casp6 inh, NSD2 HMT inh, SIRT5 block)
Cc1occc1C(=O)NCc1ccco1	Casp6 inh 41
O=C(CCS(=O)(=O)c1ccccc1)Nc1ccc(-c2nc3ccccc3s2)cc1	FGF22 binding 43.8
O=C1CN(C(=O)COC(=O)CNS(=O)(=O)c2ccccc2)c2ccccc2N1	FGF22 binding 43
O=C(C1Cc2ccccc2CN1S(=O)(=O)c1ccc(F)cc1)N1CCOCC1 (stereo not drawn)	SIRT5 block 25
COC(=O)c1nn(-c2ccccc2)c(Cl)c1C=NOCc1c(Cl)cccc1Cl	none (no result: FGF22 binding, Casp6 inh, NSD2 HMT inh, SIRT5 block)
C[C@H](O)C#Cc1ccc2c(c1)O[C@H](CN(C)C(=O)c1ccccc1)[C@@H](C)CN([C@@H](C)CO)S2(=O)=O	none (no result: NSD2 HMT inh, UCH37 DUB inh)
O=C(Cc1ccc(Cl)cc1Cl)Nc1cccc(S(=O)(=O)Nc2ccccc2F)c1	SIRT5 block 29.7
Cc1cc(NC(=O)COC(=O)[C@@H](NS(=O)(=O)c2ccc(Br)cc2)C(C)C)no1	none (no result: SIRT5 block)
O=C(O)c1c2c(nc3ccc(S(=O)(=O)N4CCC(C(=O)NCc5ccc(Cl)cc5)CC4)cc13)CCCC2	Casp6 inh 64.5
COc1ccc(S(=O)(=O)N(C)C[C@@H]2Oc3ccc(NC(=O)C4CC4)cc3C(=O)N([C@@H](C)CO)C[C@@H]2C)cc1	none (no result: NSD2 HMT inh, UCH37 DUB inh)
COCCNC(=O)COc1ccc(C)cc1C(=O)c1cc(C#N)c(=O)n(C2CC2)c1	FGF22 binding 44
CNC(=O)C[C@H]1CC[C@H]2[C@@H](COc3ccc(NC(=O)NC(C)C)cc3C(=O)N2C)O1	none (no result: Casp6 inh, NSD2 HMT inh, SIRT5 block, UCH37 DUB inh)
CN(C)CC(=O)N1CC[C@@H]2[C@H]1c1cc(Br)ccc1N(C)[C@@H]2CO	none (no result: Casp6 inh, NSD2 HMT inh, SIRT5 block, UCH37 DUB inh)
O=C(CNS(=O)(=O)c1ccccc1)N/N=C\c1ccc(Cl)cc1	none (no result: FGF22 binding, Casp6 inh, SIRT5 block, UCH37 DUB inh)
COc1ccc(NC(=O)CN(C)CC(=O)Nc2ccc(Cl)c(S(=O)(=O)N(C)C)c2)cc1	FGF22 binding 43
Cc1ncc(CO)c(C=NNC(=O)c2ccccc2Br)c1O	none (no result: FGF22 binding, Casp6 inh, NSD2 HMT inh, SIRT5 block)
COc1cc(COCC(O)CN2CCc3ccccc3C2)cc(OC)c1OC (stereo not drawn)	FGF22 binding 43.7
COc1ccc([N+](=O)[O-])cc1N(CC(=O)Nc1ccccc1C(=O)N1CCCC1)S(C)(=O)=O	FGF22 binding 43.5
CCOC(=O)c1cc(=O)nc(N)s1	FGF22 binding 43 (no result: SIRT5 block, UCH37 DUB inh)
O=C(N[C@@H]1CC[C@@H](CCNC(=O)c2ccccc2F)O[C@@H]1CO)c1cnccn1	none (no result: NSD2 HMT inh, UCH37 DUB inh)
Oc1ccc(/C=N/n2cc(-c3ccccc3)[nH]c2=S)cc1	FGF22 binding 44 (no result: UCH37 DUB inh)
O=C(O)c1c2c(nc3ccc(S(=O)(=O)N4CCC(C(=O)NCc5ccccc5Cl)CC4)cc13)CCCC2	Casp6 inh 44.2
Cc1csc(=O)n1CCC(=O)OCc1nnc(-c2ccc([N+](=O)[O-])cc2)o1	Casp6 inh 52
COc1ccc(Br)cc1C(=O)NN=Cc1ccc([N+](=O)[O-])cc1	none (no result: FGF22 binding, Casp6 inh, NSD2 HMT inh, SIRT5 block)
O=C(C[C@H]1C=C[C@H](NC(=O)C2CC2)[C@H](CO)O1)NCc1ccccc1Cl	none (no result: NSD2 HMT inh, UCH37 DUB inh)
